How the values were obtained:
LN-229 [1] = test: Cytotoxicity against human LN229 cells assessed as cell viability at 10 ug/ml incubated for 72 hrs by Guava ViaCount reagent based flow cytometry; format: functional; conditions: LN-229, 72 h, read-out: Activity
In short: (§1)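 Cells kept as semi-confluent monolayers in DMEM with 10% FBS, 50 U/ml penicillin and […], at 37 °C under 5% CO₂. Seeded at 2 × 10⁴ cells per well in 24-well plates. Compounds were made up as 10 mg/ml DMSO stocks, diluted into medium to a final 1 or 10 μg/ml, and left on the cells for 72 h.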

LN-229 [2] = test: Cytotoxicity against human LN229 cells assessed as cell viability at 1 ug/ml incubated for 72 hrs by Guava ViaCount reagent based flow cytometry; format: functional; conditions: LN-229, 72 h, read-out: Activity; in short: as §1
[3] = Solubility in water; format: physicochemical; conditions: buffer
[4] = Solubility in organic solvents; format: physicochemical

O=C1NC(=O)C(=CNc2cccc3c2C(=O)c2ccccc2C3=O)C(=O)N1
viability at 10 µg/mL (LN-229 [1]): 22.1%
viability at 1 µg/mL (LN-229 [2]): 31.9%

O=C1NC(=S)NC(=O)C1=CNc1ccc2cc3ccccc3cc2c1
viability at 10 µg/mL (LN-229 [1]): 11%
viability at 1 µg/mL (LN-229 [2]): 83.3%

CN1C(=O)/C(=C/Nc2ccc3c(c2)C(=O)c2ccccc2C3=O)C(=O)NC1=S
viability at 10 µg/mL (LN-229 [1]): 17.2%
viability at 1 µg/mL (LN-229 [2]): 80.8%

CN1C(=O)NC(=O)/C(=C\Nc2ccc3c(c2)C(=O)c2ccccc2C3=O)C1=O
viability at 10 µg/mL (LN-229 [1]): 28.9%
viability at 1 µg/mL (LN-229 [2]): 89.7%

CN1C(=O)NC(=O)/C(=C\Nc2ccc3ccccc3c2)C1=O
viability at 10 µg/mL (LN-229 [1]): 56%
viability at 1 µg/mL (LN-229 [2]): 90%

CN1C(=O)NC(=O)/C(=C\Nc2ccc(-c3ccccc3)cc2)C1=O
viability at 10 µg/mL (LN-229 [1]): 93.5%
viability at 1 µg/mL (LN-229 [2]): 96.9%

CN1C(=O)C(=CNc2ccc3ccccc3c2)C(=O)N(C)C1=O
viability at 10 µg/mL (LN-229 [1]): 86.6%
viability at 1 µg/mL (LN-229 [2]): 90.5%

O=C1NC(=S)NC(=O)C1=CNc1ccc2c(c1)C(=O)c1ccccc1C2=O
viability at 10 µg/mL (LN-229 [1]): 12.3%
viability at 1 µg/mL (LN-229 [2]): 87.4%

CN1C(=O)/C(=C/Nc2cccc3ccccc23)C(=O)NC1=S
viability at 10 µg/mL (LN-229 [1]): 78.3%
viability at 1 µg/mL (LN-229 [2]): 90%

O=C1NC(=O)C(=CNc2ccc3ccccc3c2)C(=O)N1
viability at 10 µg/mL (LN-229 [1]): 82.4%
viability at 1 µg/mL (LN-229 [2]): 92.4%

O=C1NC(=O)N(c2ccccc2)C(=O)/C1=C/Nc1cccc2c1C(=O)c1ccccc1C2=O
viability at 10 µg/mL (LN-229 [1]): 29.2%
viability at 1 µg/mL (LN-229 [2]): 66.3%

CN1C(=O)/C(=C/Nc2cccc3c2C(=O)c2ccccc2C3=O)C(=O)NC1=S
solubility [3]: Insoluble
solubility [4]: Insoluble

CN1C(=O)C(=CNc2ccc(-c3ccccc3)cc2)C(=O)N(C)C1=O
viability at 10 µg/mL (LN-229 [1]): 94.6%
viability at 1 µg/mL (LN-229 [2]): 94.8%

O=C1NC(=O)C(=CNc2ccc3c(c2)C(=O)c2ccccc2C3=O)C(=O)N1
viability at 10 µg/mL (LN-229 [1]): 17.2%
viability at 1 µg/mL (LN-229 [2]): 82.9%

CN1C(=O)C(=CNc2ccccc2)C(=O)N(C)C1=O
solubility [3]: Insoluble
solubility [4]: Insoluble
viability at 10 µg/mL (LN-229 [1]): 96.1%
viability at 1 µg/mL (LN-229 [2]): 95%

CN1C(=O)NC(=O)/C(=C\Nc2cccc3ccccc23)C1=O
viability at 10 µg/mL (LN-229 [1]): 94.5%
viability at 1 µg/mL (LN-229 [2]): 89%

O=C1NC(=O)C(=CNc2ccc(-c3ccccc3)cc2)C(=O)N1
viability at 10 µg/mL (LN-229 [1]): 85.5%
viability at 1 µg/mL (LN-229 [2]): 92.6%

CN1C(=O)C(=CNc2cccc3c2C(=O)c2ccccc2C3=O)C(=O)N(C)C1=O
viability at 10 µg/mL (LN-229 [1]): 86.3%
viability at 1 µg/mL (LN-229 [2]): 94.7%

CN1C(=O)C(=CNc2ccc3cc4ccccc4cc3c2)C(=O)N(C)C1=O
viability at 10 µg/mL (LN-229 [1]): 60.8%
viability at 1 µg/mL (LN-229 [2]): 88.1%

CN1C(=O)NC(=O)/C(=C\Nc2cccc3c2C(=O)c2ccccc2C3=O)C1=O
viability at 10 µg/mL (LN-229 [1]): 35.3%
viability at 1 µg/mL (LN-229 [2]): 84.8%

CN1C(=O)C(=CNc2cccc3ccccc23)C(=O)N(C)C1=O
viability at 10 µg/mL (LN-229 [1]): 95.4%
viability at 1 µg/mL (LN-229 [2]): 94.5%

CN1C(=O)C(=CNc2ccc3c(c2)C(=O)c2ccccc2C3=O)C(=O)N(C)C1=O
viability at 10 µg/mL (LN-229 [1]): 68.3%
viability at 1 µg/mL (LN-229 [2]): 92.4%

CN1C(=O)/C(=C/Nc2ccc(-c3ccccc3)cc2)C(=O)NC1=S
viability at 10 µg/mL (LN-229 [1]): 89.6%
viability at 1 µg/mL (LN-229 [2]): 97%

O=C1NC(=O)N(c2ccc([N+](=O)[O-])cc2)C(=O)/C1=C/Nc1ccc2c(c1)C(=O)c1ccccc1C2=O
viability at 10 µg/mL (LN-229 [1]): 61.8%
viability at 1 µg/mL (LN-229 [2]): 88.2%

O=C1NC(=S)NC(=O)C1=CNc1cccc2c1C(=O)c1ccccc1C2=O
viability at 10 µg/mL (LN-229 [1]): 48.6%
viability at 1 µg/mL (LN-229 [2]): 65%

O=C1NC(=S)NC(=O)C1=CNc1ccc2ccccc2c1
viability at 10 µg/mL (LN-229 [1]): 94.4%
viability at 1 µg/mL (LN-229 [2]): 96.5%

CN1C(=O)/C(=C/Nc2ccc3cc4ccccc4cc3c2)C(=O)NC1=S
viability at 10 µg/mL (LN-229 [1]): 3.7%
viability at 1 µg/mL (LN-229 [2]): 75%

O=C1NC(=O)C(=CNc2ccccc2)C(=O)N1
solubility [3]: Insoluble
solubility [4]: Insoluble
viability at 10 µg/mL (LN-229 [1]): 96.1%
viability at 1 µg/mL (LN-229 [2]): 96.2%

O=C1NC(=S)NC(=O)C1=CNc1ccccc1
solubility [3]: Insoluble
solubility [4]: Insoluble
viability at 10 µg/mL (LN-229 [1]): 95.3%
viability at 1 µg/mL (LN-229 [2]): 96.5%

CN1C(=O)NC(=O)/C(=C/Nc2ccccc2)C1=O
solubility [3]: Insoluble
solubility [4]: Insoluble
viability at 10 µg/mL (LN-229 [1]): 95%
viability at 1 µg/mL (LN-229 [2]): 94.9%

CN1C(=O)NC(=O)/C(=C\Nc2ccc3cc4ccccc4cc3c2)C1=O
viability at 10 µg/mL (LN-229 [1]): 9.4%
viability at 1 µg/mL (LN-229 [2]): 60.3%

CN1C(=O)/C(=C\Nc2ccccc2)C(=O)NC1=S
solubility [3]: Insoluble
solubility [4]: Insoluble
viability at 10 µg/mL (LN-229 [1]): 94.3%
viability at 1 µg/mL (LN-229 [2]): 94.3%

O=C1NC(=O)N(c2ccccc2)C(=O)/C1=C/Nc1ccc2c(c1)C(=O)c1ccccc1C2=O
viability at 10 µg/mL (LN-229 [1]): 76.5%
viability at 1 µg/mL (LN-229 [2]): 87.6%

O=C1NC(=O)C(=CNc2cccc3ccccc23)C(=O)N1
viability at 10 µg/mL (LN-229 [1]): 95.1%
viability at 1 µg/mL (LN-229 [2]): 93.2%

O=C1NC(=O)N(c2ccc([N+](=O)[O-])cc2)C(=O)/C1=C/Nc1cccc2c1C(=O)c1ccccc1C2=O
viability at 10 µg/mL (LN-229 [1]): 10.4%
viability at 1 µg/mL (LN-229 [2]): 75.8%

O=C1NC(=S)NC(=O)C1=CNc1ccc(-c2ccccc2)cc1
viability at 10 µg/mL (LN-229 [1]): 13.8%
viability at 1 µg/mL (LN-229 [2]): 95.3%

CN1C(=O)/C(=C/Nc2ccc3ccccc3c2)C(=O)NC1=S
viability at 10 µg/mL (LN-229 [1]): 84.5%
viability at 1 µg/mL (LN-229 [2]): 94.6%

From ChEMBL document CHEMBL4043206, “Anticancer potential of aminomethylidene-diazinanes I. Synthesis of arylaminomethylidene of diazinetriones and its cytotoxic effects tested in glioblastoma cells” (Bioorg Med Chem, 2017)
